Source: ChEMBL document CHEMBL2311431, “Synthesis and biological evaluation of some 5-arylidene-2-(1,3-thiazol-2-ylimino)-1,3-thiazolidin-4-ones as dual anti-inflammatory/antimicrobial agents” (Bioorg Med Chem, 2013)
Converted amounts (≈) assume the structure as drawn. The source made the active and inactive calls. The calls are words filed in the database; no cut-off is given here.

Tests used:
Escherichia coli [1] = experiment: Bactericidal activity against Escherichia coli ATCC 35210 after 72 hrs by serial subcultivation method; format: functional; conditions: ATCC 35210, 72 h
Pseudomonas aeruginosa [2] = experiment: Bactericidal activity against Pseudomonas aeruginosa ATCC 27853 after 72 hrs by serial subcultivation method; format: functional; conditions: ATCC 27853, 72 h
Listeria monocytogenes [3] = experiment: Bactericidal activity against Listeria monocytogenes NCTC 7973 after 72 hrs by serial subcultivation method; format: functional; conditions: NCTC 7973, 72 h
Bacillus cereus [4] = experiment: Bactericidal activity against Bacillus cereus clinical isolate after 72 hrs by serial subcultivation method; format: functional
Micrococcus flavus [5] = experiment: Bactericidal activity against Micrococcus flavus ATCC 10240 after 72 hrs by serial subcultivation method; format: functional; conditions: ATCC 10240, 72 h
Staphylococcus aureus [6] = experiment: Bactericidal activity against Staphylococcus aureus ATCC 6538 after 72 hrs by serial subcultivation method; format: functional; conditions: ATCC 6538, 72 h
Escherichia coli [7] = experiment: Antibacterial activity against Escherichia coli ATCC 35210 after 24 hr by microdilution test; format: functional; conditions: ATCC 35210, 24 h
Summary of the method: (§1)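 Broth microdilution in LB medium, about 1.0×10^4 cfu per well; compounds from 1 mg/ml stocks in 5% DMSO. Incubated 24 h. MIC is the lowest concentration with no visible growth under a binocular microscope. Run in duplicate, repeated three times.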

Listeria monocytogenes [8] = experiment: Antibacterial activity against Listeria monocytogenes NCTC 7973 after 24 hr by microdilution test; format: functional; conditions: NCTC 7973, 24 h; summary of the method: as §1
Pseudomonas aeruginosa [9] = experiment: Antibacterial activity against Pseudomonas aeruginosa ATCC 27853 after 24 hr by microdilution test; format: functional; conditions: ATCC 27853, 24 h; summary of the method: as §1
Micrococcus flavus [10] = experiment: Antibacterial activity against Micrococcus flavus ATCC 10240 after 24 hr by microdilution test; format: functional; conditions: ATCC 10240, 24 h; summary of the method: as §1
Bacillus cereus [11] = experiment: Antibacterial activity against Bacillus cereus clinical isolate after 24 hr by microdilution test; format: functional; summary of the method: as §1
Staphylococcus aureus [12] = experiment: Antibacterial activity against Staphylococcus aureus ATCC 6538 after 24 hr by microdilution test; format: functional; conditions: ATCC 6538, 24 h; summary of the method: as §1
Aspergillus niger [13] = experiment: Fungicidal activity against Aspergillus niger ATCC 6275 after 72 hrs by serial subcultivation method; format: functional; conditions: ATCC 6275, 72 h
Aspergillus niger [14] = experiment: Antifungal activity against Aspergillus niger ATCC 6275 after 72 hrs by serial dilution technique; format: functional; conditions: ATCC 6275, 72 h
Summary of the method: (§2)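 Serial dilution in malt broth; compounds from 1 mg/ml stocks in 5% DMSO; 72 h at 28 °C. MIC is the lowest concentration with no visible growth under a binocular microscope. Run in duplicate, repeated three times.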

Aspergillus fumigatus [15] = experiment: Fungicidal activity against Aspergillus fumigatus after 72 hrs by serial subcultivation method; format: functional
Aspergillus flavus [16] = experiment: Fungicidal activity against Aspergillus flavus ATCC 9643 after 72 hrs by serial subcultivation method; format: functional; conditions: ATCC 9643, 72 h
Trichoderma viride [17] = experiment: Fungicidal activity against Trichoderma viride IAM 5061 after 72 hrs by serial subcultivation method; format: functional; conditions: IAM 5061, 72 h
Penicillium ochrochloron [18] = experiment: Fungicidal activity against Penicillium ochrochloron ATCC 9112 after 72 hrs by serial subcultivation method; format: functional; conditions: ATCC 9112, 72 h
Aspergillus flavus [19] = experiment: Antifungal activity against Aspergillus flavus ATCC 9643 after 72 hrs by serial dilution technique; format: functional; conditions: ATCC 9643, 72 h; summary of the method: as §2
Talaromyces funiculosus [20] = experiment: Fungicidal activity against Penicillium funiculosum ATCC 36839 after 72 hrs by serial subcultivation method; format: functional; conditions: ATCC 36839, 72 h
Aspergillus fumigatus [21] = experiment: Antifungal activity against Aspergillus fumigatus after 72 hrs by serial dilution technique; format: functional; summary of the method: as §2
Trichoderma viride [22] = experiment: Antifungal activity against Trichoderma viride IAM 5061 after 72 hrs by serial dilution technique; format: functional; conditions: IAM 5061, 72 h; summary of the method: as §2
Penicillium ochrochloron [23] = experiment: Antifungal activity against Penicillium ochrochloron ATCC 9112 after 72 hrs by serial dilution technique; format: functional; conditions: ATCC 9112, 72 h; summary of the method: as §2
Talaromyces funiculosus [24] = experiment: Antifungal activity against Penicillium funiculosum ATCC 36839 after 72 hrs by serial dilution technique; format: functional; conditions: ATCC 36839, 72 h; summary of the method: as §2
[25] = biological target: T1, Prostaglandin G/H synthase 1 (Ovis aries) (UniProt P05979); experiment: Inhibition of ovine COX1 assessed as inhibition of PGF2a production by enzyme immunoassay; design: concentration or dose not given beside the values
T1 sequence (whole entry): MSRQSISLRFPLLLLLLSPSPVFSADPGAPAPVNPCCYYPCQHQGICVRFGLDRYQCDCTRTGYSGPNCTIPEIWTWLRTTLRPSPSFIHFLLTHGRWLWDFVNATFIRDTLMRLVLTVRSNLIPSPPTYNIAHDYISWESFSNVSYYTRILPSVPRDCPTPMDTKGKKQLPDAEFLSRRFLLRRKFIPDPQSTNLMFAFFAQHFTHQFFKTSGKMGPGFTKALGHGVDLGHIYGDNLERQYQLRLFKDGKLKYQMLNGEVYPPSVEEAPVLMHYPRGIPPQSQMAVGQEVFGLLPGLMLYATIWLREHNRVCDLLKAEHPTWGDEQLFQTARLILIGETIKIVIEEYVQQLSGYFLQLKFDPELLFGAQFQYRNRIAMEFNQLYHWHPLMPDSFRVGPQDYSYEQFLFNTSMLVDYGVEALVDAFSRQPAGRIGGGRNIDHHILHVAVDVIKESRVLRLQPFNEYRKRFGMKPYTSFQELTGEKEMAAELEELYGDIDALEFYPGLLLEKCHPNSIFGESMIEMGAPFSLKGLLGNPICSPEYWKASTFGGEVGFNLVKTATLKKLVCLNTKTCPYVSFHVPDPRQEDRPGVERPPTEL
Summary of the method: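 Ovine COX-1 from a commercial screening kit, tested with 0.1 µM arachidonic acid, which is below the saturating level. COX-derived PGH2 is reduced by SnCl2 to PGF2a, quantified by enzyme immunoassay with a broad prostaglandin antibody. At least triplicate.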

[26] = Inhibition of soybean lipoxygenase assessed as inhibition of sodium linolate conversion to 13-hydroperoxylinoleic acid after 4 mins by spectrophotometry; design: species or system Glycine max
Mus musculus = experiment: Antiinflammatory activity in AKR mouse assessed as inhibition of carrageenan-induced paw edema at 0.01 mmol/kg, ip measured after 3.5 hrs of carrageenan-challenge; format: functional
Summary of the method: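 AKR mice of both sexes (pregnant females excluded), 6-10 per group, fasted during the experiment. Edema induced by intradermal 0.05 mL of 2% carrageenin into the right hind paw. Compound given at 0.01 mmol/kg ip, suspended in water with Tween-80, at the same time as carrageenin.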

Compound	MBC (Escherichia coli [1]) [µM]	MBC (Pseudomonas aeruginosa [2]) [µM]	MBC (Listeria monocytogenes [3]) [µM]	MBC (Bacillus cereus [4]) [µM]	MBC (Micrococcus flavus [5]) [µM]	MBC (Staphylococcus aureus [6]) [µM]	MIC (Escherichia coli [7]) [µM]	MIC (Listeria monocytogenes [8]) [µM]	MIC (Pseudomonas aeruginosa [9]) [µM]	MIC (Micrococcus flavus [10]) [µM]	MIC (Bacillus cereus [11]) [µM]	MIC (Staphylococcus aureus [12]) [µM]	MFC (Aspergillus niger [13]) [µM]	MIC (Aspergillus niger [14]) [µM]	MFC (Aspergillus fumigatus [15]) [µM]	MFC (Aspergillus flavus [16]) [µM]	MFC (Trichoderma viride [17]) [µM]	MFC (Penicillium ochrochloron [18]) [µM]	MIC (Aspergillus flavus [19]) [µM]	MFC (Talaromyces funiculosus [20]) [µM]	other results
CN[C@@H]1[C@H](O[C@H]2[C@H](O[C@H]3[C@H](O)[C@@H](O)[C@H](N=C(N)N)[C@@H](O)[C@@H]3N=C(N)N)O[C@@H](C)[C@]2(O)C=O)O[C@@H](CO)[C@H](O)[C@H]1O [STREPTOMYCIN]	344 (≈ 200 µg/mL)	344 (≈ 200 µg/mL)	516 (≈ 300 µg/mL)	86 (≈ 50 µg/mL)	172 (≈ 100 µg/mL)	344 (≈ 200 µg/mL)	172 (≈ 100 µg/mL)	258 (≈ 150 µg/mL)	172 (≈ 100 µg/mL)	86 (≈ 50 µg/mL)	43 (≈ 25 µg/mL)	172 (≈ 100 µg/mL)									
CC1(C)S[C@@H]2[C@H](NC(=O)[C@H](N)c3ccccc3)C(=O)N2[C@H]1C(=O)O [AMPICILLIN]	492 (≈ 172 µg/mL)	1240 (≈ 433 µg/mL)	744 (≈ 260 µg/mL)	372 (≈ 130 µg/mL)	372 (≈ 130 µg/mL)	372 (≈ 130 µg/mL)	372 (≈ 130 µg/mL)	372 (≈ 130 µg/mL)	744 (≈ 260 µg/mL)	248 (≈ 86.7 µg/mL)	248 (≈ 86.7 µg/mL)	248 (≈ 86.7 µg/mL)									
O=C1N/C(=N\c2nc(-c3ccccc3)cs2)S/C1=C\c1ccccc1Cl	100 (≈ 39.8 µg/mL)	100 (≈ 39.8 µg/mL)	25 (≈ 9.95 µg/mL)	25 (≈ 9.95 µg/mL)	25 (≈ 9.95 µg/mL)	100 (≈ 39.8 µg/mL)	50 (≈ 19.9 µg/mL)	25 (≈ 9.95 µg/mL)	50 (≈ 19.9 µg/mL)	25 (≈ 9.95 µg/mL)	25 (≈ 9.95 µg/mL)	50 (≈ 19.9 µg/mL)	23.4 (≈ 9.31 µg/mL)	17.6 (≈ 7 µg/mL)	23.4 (≈ 9.31 µg/mL)	23.4 (≈ 9.31 µg/mL)	23.4 (≈ 9.31 µg/mL)	23.4 (≈ 9.31 µg/mL)	17.6 (≈ 7 µg/mL)	23.4 (≈ 9.31 µg/mL)	MIC (Aspergillus fumigatus [21]): 17.6 µM (≈ 7 µg/mL); MIC (Trichoderma viride [22]): 11.7 µM (≈ 4.66 µg/mL); MIC (Penicillium ochrochloron [23]): 11.7 µM (≈ 4.66 µg/mL); MIC (Talaromyces funiculosus [24]): 17.6 µM (≈ 7 µg/mL)
COc1ccc2c(c1)c(CC(=O)O)c(C)n2C(=O)c1ccc(Cl)cc1 [INDOMETHACIN]																					inhibition [25]: inactive; IC50 [26]: Not Active
CC(Cc1ccc(O)c(O)c1)C(C)Cc1ccc(O)c(O)c1 (stereo not given) [NORDIHYDROGUAIARETIC ACID]																					inhibition (Mus musculus): inactive; inhibition [25]: inactive; IC50 ([26]; read-out: IC50): 32 µM
c1ccc(-c2ccc(C(c3ccccc3)n3ccnc3)cc2)cc1 (stereo not given) [BIFONAZOLE]													640 (≈ 199 µg/mL)	480 (≈ 149 µg/mL)	640 (≈ 199 µg/mL)	640 (≈ 199 µg/mL)	800 (≈ 248 µg/mL)	640 (≈ 199 µg/mL)	480 (≈ 149 µg/mL)	800 (≈ 248 µg/mL)	MIC (Aspergillus fumigatus [21]): 480 µM (≈ 149 µg/mL); MIC (Trichoderma viride [22]): 640 µM (≈ 199 µg/mL); MIC (Penicillium ochrochloron [23]): 480 µM (≈ 149 µg/mL); MIC (Talaromyces funiculosus [24]): 640 µM (≈ 199 µg/mL)
COc1ccc2cc([C@H](C)C(=O)O)ccc2c1 [NAPROXEN]																					inhibition (Mus musculus): inactive; inhibition ([25]; concentration not given here): 46%; IC50 [26]: Not Active
CC(=O)N1CCN(c2ccc(OCC3COC(Cn4ccnc4)(c4ccc(Cl)cc4Cl)O3)cc2)CC1 (stereo not given) [KETOCONAZOLE]													950 (≈ 505 µg/mL)	380 (≈ 202 µg/mL)	950 (≈ 505 µg/mL)	3800 (≈ 2020 µg/mL)	5700 (≈ 3030 µg/mL)	3800 (≈ 2020 µg/mL)	2850 (≈ 1510 µg/mL)	950 (≈ 505 µg/mL)	MIC (Aspergillus fumigatus [21]): 380 µM (≈ 202 µg/mL); MIC (Trichoderma viride [22]): 4750 µM (≈ 2520 µg/mL); MIC (Penicillium ochrochloron [23]): 3800 µM (≈ 2020 µg/mL); MIC (Talaromyces funiculosus [24]): 380 µM (≈ 202 µg/mL)
